Laboratory results published in ChEMBL document CHEMBL1136473, “6-(2-adamantan-2-ylidene-hydroxybenzoxazole)-O-sulfamate: a potent non-steroidal irreversible inhibitor of human steroid sulfatase” (Bioorg Med Chem Lett, 2003).
Active and inactive are the calls of the source. The calls are words filed in the database; no cut-off is given here.

Key:
Estrogen receptor = biological target: T1, Estrogen receptor (Homo sapiens, UniProt P03372); assay: Affinity for human estrogen receptor alpha
T1 sequence (P03372 whole entry): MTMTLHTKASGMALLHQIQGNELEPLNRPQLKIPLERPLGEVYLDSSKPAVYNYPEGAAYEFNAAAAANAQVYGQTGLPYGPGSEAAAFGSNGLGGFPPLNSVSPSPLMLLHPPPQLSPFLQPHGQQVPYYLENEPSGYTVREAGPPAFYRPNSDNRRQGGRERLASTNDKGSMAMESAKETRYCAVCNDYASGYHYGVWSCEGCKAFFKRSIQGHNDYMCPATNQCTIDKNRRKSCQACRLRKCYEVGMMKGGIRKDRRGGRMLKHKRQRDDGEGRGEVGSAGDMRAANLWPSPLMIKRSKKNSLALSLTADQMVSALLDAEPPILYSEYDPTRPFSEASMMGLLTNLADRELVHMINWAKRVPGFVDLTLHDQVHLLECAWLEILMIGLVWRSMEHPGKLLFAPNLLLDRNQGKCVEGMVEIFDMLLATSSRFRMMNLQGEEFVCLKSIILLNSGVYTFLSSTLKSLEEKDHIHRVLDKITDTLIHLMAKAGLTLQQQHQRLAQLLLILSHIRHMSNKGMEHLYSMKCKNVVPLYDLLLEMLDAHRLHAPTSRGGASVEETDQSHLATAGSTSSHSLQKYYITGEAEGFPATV

Estrogen receptor beta = Estrogen receptor beta (Homo sapiens, UniProt Q92731); assay: Affinity for human estrogen receptor beta
Estrogen receptor beta, sequence (Q92731 whole entry): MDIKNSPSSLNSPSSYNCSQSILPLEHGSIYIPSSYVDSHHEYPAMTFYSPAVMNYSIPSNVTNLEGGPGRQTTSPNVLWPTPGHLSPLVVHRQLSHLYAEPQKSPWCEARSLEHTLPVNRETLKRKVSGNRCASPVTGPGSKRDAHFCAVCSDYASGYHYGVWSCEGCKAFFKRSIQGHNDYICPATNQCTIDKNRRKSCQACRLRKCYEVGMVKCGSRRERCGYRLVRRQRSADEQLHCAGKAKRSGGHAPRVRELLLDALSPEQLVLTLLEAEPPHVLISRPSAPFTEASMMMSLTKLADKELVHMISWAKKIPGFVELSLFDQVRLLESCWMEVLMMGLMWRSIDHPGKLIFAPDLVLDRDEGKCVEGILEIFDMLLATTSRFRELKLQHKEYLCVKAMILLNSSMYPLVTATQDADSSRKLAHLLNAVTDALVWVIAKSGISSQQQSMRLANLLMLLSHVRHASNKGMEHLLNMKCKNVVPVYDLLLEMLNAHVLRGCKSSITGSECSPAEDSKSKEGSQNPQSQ

[1] = biological target: T2, Steryl-sulfatase (Homo sapiens) (UniProt P08842); assay: Rate constant of inactivation against human steroid sulfatase
T2 sequence (whole entry): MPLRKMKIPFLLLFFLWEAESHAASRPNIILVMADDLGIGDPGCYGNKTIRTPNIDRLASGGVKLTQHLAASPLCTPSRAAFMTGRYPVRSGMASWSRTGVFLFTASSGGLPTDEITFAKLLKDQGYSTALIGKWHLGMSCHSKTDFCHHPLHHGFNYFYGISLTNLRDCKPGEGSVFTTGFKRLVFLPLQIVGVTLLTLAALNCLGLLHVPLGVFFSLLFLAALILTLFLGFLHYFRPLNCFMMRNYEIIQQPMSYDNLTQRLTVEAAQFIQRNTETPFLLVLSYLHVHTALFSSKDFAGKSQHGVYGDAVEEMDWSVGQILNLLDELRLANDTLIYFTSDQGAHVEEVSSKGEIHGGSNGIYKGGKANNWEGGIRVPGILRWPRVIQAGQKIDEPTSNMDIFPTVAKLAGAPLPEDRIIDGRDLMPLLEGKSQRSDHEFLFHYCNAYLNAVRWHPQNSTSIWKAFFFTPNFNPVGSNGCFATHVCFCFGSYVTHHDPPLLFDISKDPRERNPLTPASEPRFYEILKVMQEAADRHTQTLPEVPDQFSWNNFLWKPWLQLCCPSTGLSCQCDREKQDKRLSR
How it was run: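 Purified human steroid sulfatase incubated with a range of inhibitor concentrations. Residual enzyme activity measured over time to follow inactivation kinetics, giving Ki and kinact.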

Steryl-sulfatase [2] = biological target: T3, Steryl-sulfatase (Homo sapiens, UniProt P08842); assay: Inhibitory constant against purified human steroid sulfatase
T3 sequence (P08842 whole entry): T2 sequence (whole entry)

[3] = biological target: T4, Arylsulfatase A (Homo sapiens) (UniProt P15289); assay: Inhibitory activity against human Arylsulfatase A (ASA) isolated from human placenta; IA=Inactive
T4 sequence (whole entry): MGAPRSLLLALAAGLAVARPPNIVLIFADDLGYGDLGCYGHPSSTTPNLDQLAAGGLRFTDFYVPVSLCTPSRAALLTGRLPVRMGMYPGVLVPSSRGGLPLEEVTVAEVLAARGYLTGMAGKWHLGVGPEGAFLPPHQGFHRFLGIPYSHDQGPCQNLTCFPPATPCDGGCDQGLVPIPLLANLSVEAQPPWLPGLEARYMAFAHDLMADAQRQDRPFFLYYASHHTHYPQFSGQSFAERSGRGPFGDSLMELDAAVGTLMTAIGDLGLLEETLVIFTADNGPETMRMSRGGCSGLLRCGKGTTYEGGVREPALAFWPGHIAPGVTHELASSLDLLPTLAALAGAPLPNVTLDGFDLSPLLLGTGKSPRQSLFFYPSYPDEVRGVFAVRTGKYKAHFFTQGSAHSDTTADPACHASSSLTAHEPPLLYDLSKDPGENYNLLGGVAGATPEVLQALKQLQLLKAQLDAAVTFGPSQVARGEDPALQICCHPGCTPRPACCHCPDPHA
How it was run: (§1)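 Arylsulfatases A and B purified from human placenta and assayed with inhibitor present at up to 10 μM. Time dependence of inhibition examined.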

[4] = biological target: Arylsulfatase B (Homo sapiens) (UniProt P15848); assay: Inhibitory activity against human aryl sulfatase B (ASB) isolated from human placenta at a concentration up to 10 uM; how it was run: as §1
Arylsulfatase B (Homo sapiens), sequence (P15848 whole entry): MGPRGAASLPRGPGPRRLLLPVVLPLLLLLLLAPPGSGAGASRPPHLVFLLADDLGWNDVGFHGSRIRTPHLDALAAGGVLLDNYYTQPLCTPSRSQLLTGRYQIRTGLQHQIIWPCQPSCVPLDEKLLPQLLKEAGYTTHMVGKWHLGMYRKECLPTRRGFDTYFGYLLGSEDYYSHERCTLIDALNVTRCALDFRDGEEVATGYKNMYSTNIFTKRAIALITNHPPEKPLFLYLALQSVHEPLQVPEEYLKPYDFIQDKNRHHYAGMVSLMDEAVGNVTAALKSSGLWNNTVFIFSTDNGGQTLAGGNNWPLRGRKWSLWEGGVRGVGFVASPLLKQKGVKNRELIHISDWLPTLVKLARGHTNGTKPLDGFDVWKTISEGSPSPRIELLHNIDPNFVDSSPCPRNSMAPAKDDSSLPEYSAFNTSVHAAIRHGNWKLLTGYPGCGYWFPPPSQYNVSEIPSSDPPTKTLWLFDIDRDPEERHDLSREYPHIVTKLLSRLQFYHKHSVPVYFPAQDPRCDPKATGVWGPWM

Steryl-sulfatase [5] = biological target: T3, Steryl-sulfatase; assay: Inhibition of human STS in keratinocytes; assay type: cell-based
Steryl-sulfatase [6] = biological target: T3, Steryl-sulfatase; assay: Inhibitory activity against STS in human MCF-7 breast cancer cells; assay type: cell-based; conditions: mcf7
How it was run: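 Intact MCF-7 breast cancer cells; STS-dependent cleavage of estrone sulfate substrate measured to derive IC50.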

Steryl-sulfatase [7] = biological target: T3, Steryl-sulfatase; assay: Inhibitory activity against human steroid sulfatase expressing in CHO cells; assay type: cell-based
Steryl-sulfatase [8] = biological target: T3, Steryl-sulfatase; assay: Inhibitory activity against human steroid sulfatase in fibroblasts

Activity [3]	inhibition [4] [%]	IC50 (Steryl-sulfatase [5]) [nM]	IC50 (Steryl-sulfatase [6]) [nM]	IC50 (Steryl-sulfatase [7]) [nM]	IC50 (Steryl-sulfatase [8]) [nM]	Structure (SMILES)	EC50 (Estrogen receptor) [nM]	EC50 (Estrogen receptor beta) [nM]	K inact [1] [U s-1]	Ki (Steryl-sulfatase [2]) [nM]
–	–	–	–	–	–	C[C@]12CC[C@@H]3c4ccc(OS(N)(=O)=O)cc4CCC3[C@@H]1CCC2=O (single isomer, unassigned) [EMATE]	2600	3700	0.009	470
inactive	25	0.77	2.3	31.8	0.75	NS(=O)(=O)Oc1ccc2nc(C=C3C4CC5CC(C4)CC3C5)oc2c1	> 100000	> 100000	0.097	6000
